Assay results: ChEMBL document CHEMBL1125387, “Synthesis and biological action of the aminotetrahydroisoquinocarbazoles and related compounds: a new class of compounds with antiarrhythmic activity” (1992)

Tested on: Mus musculus
Assay: Antiarrhythmic activity in chloroform induced ventricular arrhythmia in mice, 15 min before exposure to chloroform intraperitoneal administration
Type: functional, Heart
Method in brief: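 Female ICR mice (20-25 g) dosed ip; 15 min later placed 2 min in 2-L glass chamber saturated with chloroform vapor (150 mL chloroform warmed at 33 °C). Chest opened, ventricular ECG recorded 1 min via silver electrodes. Dose judged effective if ventricular rate <400 bpm just after thoracotomy; 3-10 mice per dose level; ED50 for protection from ventricular tachycardia calculated.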

[1] = Mus musculus, Heart, ip, read-out: ED50

Row | Compound | ED50 [1] [mg/kg] | ED50 [mg/kg]
1 | N[C@@H]1Cc2c3n(c4ccccc24)C(=O)C[C@H]2CC[C@@H]1[C@@H]32.O=C(O)/C=C/C(=O)O | 40 | 
2 | N[C@@H]1Cc2c3n(c4ccccc24)C(=O)C[C@H]2CCC[C@@H]1[C@@H]32.O=C(O)/C=C/C(=O)O | 32 | 
3 | CC[C@]12CCC[C@@H]3[C@H]1c1c(c4c(O)cccc4n1C(=O)C2)C[C@H]3C(=O)NN | > 40 | 
4 | N[C@@H]1Cc2c3n(c4ccccc24)C(=O)C[C@H]2CCCC[C@@H]1[C@@H]32.O=C(O)/C=C/C(=O)O | 80 | 
5 | N[C@@H]1Cc2c3n(c4ccccc24)C(=O)CC[C@H]3C1.O=C(O)/C=C/C(=O)O | > 40 | 
6 | CC[C@]12CCC[C@@H]3[C@H]1c1c(c4cc(O)ccc4n1C(=O)C2)C[C@H]3C(=O)NCCN1CCCC1 | > 40 | 
7 | CCCC[C@@]12CCC[C@H]3[C@H](N)Cc4c(n(c5ccc(O)cc45)C(=O)C1)[C@H]32 | 12 | 
8 | CC(C)[C@@]12CCC[C@H]3[C@H](N)Cc4c(n(c5ccc(O)cc45)C(=O)C1)[C@H]32 | 8.4 | 
9 | C[C@@]12CCC[C@H]3[C@H](N)Cc4c(n(c5ccc(O)cc45)C(=O)C1)[C@H]32 | > 40 | 
10 | CC[C@]12CCC[C@@H]3[C@H]1c1c(c4cc(O)ccc4n1C(=O)C2)C[C@H]3C(=O)OCCN1CCN(C)CC1 | 34 | 
11 | N[C@@H]1Cc2c3n(c4ccc(O)cc24)C(=O)C[C@@]2(CCc4ccccc4)CCC[C@@H]1[C@@H]32 | > 40 | 
12 | N[C@@H]1Cc2c3n(c4ccc(O)cc24)C(=O)C[C@H]2CCC[C@@H]1[C@@H]32 | > 40 | 
13 | N[C@@H]1Cc2c3n(c4ccc(O)cc24)C(=O)C[C@@]2(Cc4ccccc4)CCC[C@@H]1[C@@H]32 | > 40 | 
14 | N[C@@H]1Cc2c3n(c4cccc(O)c24)C(=O)C[C@@]2(CCc4ccccc4)CCC[C@@H]1[C@@H]32 | > 40 | 
15 | CC[C@@]12CCC[C@H]3CCc4c(n(c5ccccc45)C(=O)C1)[C@H]32 | > 40 | 
16 | Cl.NCCc1cn(C(=O)CC2CCCCC2)c2ccccc12 | 48 | 
17 | CC[C@@]12CCC[C@H]3[C@H](N)Cc4c(n(c5cc(O)c(O)cc45)C(=O)C1)[C@H]32.Cl | 7 | 
18 | C[C@@]12CCC[C@H]3[C@H](N)Cc4c(n(c5cc(O)c(O)cc45)C(=O)C1)[C@H]32.Cl | 34 | 
19 | CC[C@@]12CCC[C@H]3[C@H](N)Cc4c(n(c5cc(OC)c(OC)cc45)C(=O)C1)[C@H]32.Cl | 34 | 
20 | CC[C@@]12CCC[C@H]3[C@H](N)Cc4c(n(c5cccc(O)c45)C(=O)C1)[C@H]32.Cl | 6 | 
21 | CCC[C@@]12CCC[C@H]3[C@H](N)Cc4c(n(c5cc(O)c(O)cc45)C(=O)C1)[C@H]32.Cl | 20 | 
22 | Cl.N[C@@H]1Cc2c3n(c4cc(O)c(O)cc24)C(=O)C[C@H]2CCC[C@@H]1[C@@H]32 | > 40 | 
23 | C[C@@]12CCC[C@H]3[C@H](N)Cc4c(n(c5cccc(O)c45)C(=O)C1)[C@H]32.Cl | 8 | 
24 | CCC[C@@]12CCC[C@H]3[C@H](N)Cc4c(n(c5cccc(O)c45)C(=O)C1)[C@H]32.Cl | 20 | 
25 | Cl.N[C@@H]1Cc2c3n(c4cccc(O)c24)C(=O)C[C@H]2CCC[C@@H]1[C@@H]32 (stereo in doubt; 10) | 10 | 
26 | Cl.N[C@@H]1Cc2c3n(c4cccc(O)c24)C(=O)C[C@H]2CCC[C@@H]1[C@@H]32 (stereo in doubt; (+)-10) |  | 5
27 | CC(C)N(CCC(C(N)=O)(c1ccccc1)c1ccccn1)C(C)C (configuration not stated) [DISOPYRAMIDE] | 11.8 | 
